Shown are actives, neighbours in structure and some others; about 2.9% of the full set was active somewhere.
MC4R barr agon: MC4R agonists recruiting beta-arrestin, primary screen, cell-based, luminescence, agonist arm of biased-ligand search. Melanocortin receptor 4 (Homo sapiens), P32245. U2OS MC4R beta-arrestin complementation; percent of melanotan II response, DMSO zero. activation, % at 8.9 µM. 0.98% of 360,000 active;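 active means activation above a per-plate cutoff, the mean activation of sample wells on that plate plus 3 SD, cut at about 8% in these data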
Target sequence (P32245 whole entry, looked up): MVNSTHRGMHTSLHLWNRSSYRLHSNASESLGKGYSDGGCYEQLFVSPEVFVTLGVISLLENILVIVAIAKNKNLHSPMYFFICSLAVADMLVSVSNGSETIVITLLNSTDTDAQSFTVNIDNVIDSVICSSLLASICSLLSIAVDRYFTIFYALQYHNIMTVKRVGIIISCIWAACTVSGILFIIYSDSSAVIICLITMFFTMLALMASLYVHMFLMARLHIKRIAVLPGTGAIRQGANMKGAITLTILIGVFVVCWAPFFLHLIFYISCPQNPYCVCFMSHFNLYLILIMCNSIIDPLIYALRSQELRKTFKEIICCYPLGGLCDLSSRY
Calb FLC: C. albicans growth inhibition with fluconazole, primary screen, CaCi-2 strain, Alamar Blue fluorescence; C. albicans CaCi-2 + fluconazole, 48 h; growth inhibition, % (concentration not given with the values); 0.57% of 300,000 active; AID 1979, 2009;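 active means growth inhibition above about 58% in most replicates, limit read from the data, passing the limit was not always enough; inconclusive means exactly half the replicates above a set limit; inactive means most replicates below a set limit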;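 further: all wells also contain fluconazole at 8 µg/ml as a sub-toxic cotreatment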
GalR3 antag: GalR3 antagonists in HEK293 cells, primary screen, cell-based, fluorescence readout; Galanin receptor type 3 (Homo sapiens), O60755; HEK293 GalR3-CNG cAMP membrane potential fluorescence; galR3 body fused to GalR1 C-terminus; inhibition, % at 3 µM; 0.44% of 360,000 active;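 active means inhibition above the screen-wide average plus 3 SD, cut at about 13% in these data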;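 further: forskolin and galanin both at EC90 stimulate the cells; cAMP rise reported by CNG channel membrane potential dye signal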
Target sequence (O60755 1-299 limits assumed): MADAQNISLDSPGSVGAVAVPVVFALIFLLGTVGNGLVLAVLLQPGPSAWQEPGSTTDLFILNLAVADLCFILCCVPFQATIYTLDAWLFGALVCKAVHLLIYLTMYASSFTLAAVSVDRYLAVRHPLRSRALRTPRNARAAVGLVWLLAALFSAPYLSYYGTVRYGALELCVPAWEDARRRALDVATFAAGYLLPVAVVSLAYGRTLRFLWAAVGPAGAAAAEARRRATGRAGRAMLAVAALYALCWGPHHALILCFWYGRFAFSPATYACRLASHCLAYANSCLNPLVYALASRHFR
MC4R antagonist: MC4R antagonists of cAMP signaling, primary screen, cell-based, TR-FRET, antagonist arm of biased-ligand search; MC4R-expressing cells, MTII-stimulated cAMP, LANCE TR-FRET; inhibition, % at 6.5 µM; 0.48% of 360,000 active; AID 540295, 2011;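 active means inhibition above its plate's cutoff, the mean of tested wells on that plate plus 3 SD, cut at about 29% in these data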
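System: U2OS-MC4R stable cell line; Technique: Eu-cAMP/anti-cAMP TR-FRET, emission 671 nm; Repeats: single well per compound; Also added: Melanotan II; Dosing: one concentration, 6.5 µM nominal; Schedule: 30-min compound, 1-h challenge, 1-h detection, room temperature.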
Efflux pump mplx: inhibitors of Candida efflux pumps in yeast, primary screen, S. cerevisiae, Nile Red, multiplex | AID 485275, 2010 | 0.44% of 330,000 active | S. cerevisiae Candida pump triplex | inhibition, % at 10 µM;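 active means plate passing quality check with inhibition over a set limit, or well fluorescence over plate mean plus 4 SD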;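 further: Nile Red retained in pooled yeast measured as flow cytometry median fluorescence; higher means more Nile Red kept so more efflux inhibition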
TAG inh: inhibitors of triacylglycerol accumulation, primary screen, cell-based, uHTS, fluorescence, H9c2. H9c2 cells, Nile Red lipid (TAG) fluorescence; cells loaded with 200 µM oleic acid. inhibition, % at 12.5 µM. 0.66% of 230,000 active;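 active means pattern-corrected inhibition of lipid staining of at least 50% with the nuclear-stain viability signal not falling by more than 50%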
Each line names hits and unclear results; the compound was inactive in the other large screens.

C=CCSc1n[nH]c(-c2ccc(OCCC)cc2)n1	Calb FLC 112 (no result: GalR3 antag, TAG inh)
Cc1ccccc1N1C(=O)C2CCCN2C1=S (configuration not stated)	none (no result: Calb FLC)
Cc1ccc(-c2nnc(NC(=O)c3ccc([N+](=O)[O-])o3)o2)c(C)c1	Calb FLC 85
Cc1cc(/C=N/NC(N)=S)c(C)n1-c1cccc(Cl)c1	Calb FLC 104.0
C[C@H](CO)N1C[C@H](C)[C@@H](CN(C)C(=O)Cc2cccnc2)Oc2ncc(C#CCc3ccccc3)cc2C1=O	none (no result: MC4R barr agon, Calb FLC, MC4R antagonist, Efflux pump mplx, TAG inh)
COc1ccc2nc3cc(Cl)ccc3c(Nc3ccc(O)c(CN4CCN(C)CC4)c3)c2c1	TAG inh 54 (no result: Calb FLC, Efflux pump mplx)
O=C(Nc1ccc(Cl)cc1)c1nc[nH]c1C(=O)NCCCCNC(=O)c1[nH]cnc1C(=O)Nc1ccc(Cl)cc1	TAG inh 110 (no result: Calb FLC)
COCCNC(=O)C1CCCN(Cc2cccc(C#N)c2)CC1 (configuration not stated)	none (no result: Calb FLC, Efflux pump mplx)
O=C1NC[C@H](CCCCN2C[C@@H](Cc3ccccc3)N(CC3CCCCC3)C(=O)C2=O)N(CCC2CCCCC2)C1=O	none (no result: MC4R barr agon, Calb FLC, MC4R antagonist, Efflux pump mplx, TAG inh)
CCCCNC(=O)C[C@@H]1C[C@@]2(C(=O)OC)CCCCC=C2N(CCC2=CCCCC2)C1=O	none (no result: MC4R barr agon, Calb FLC, MC4R antagonist, Efflux pump mplx, TAG inh)
CCN(CC(=O)Nc1c(C(=O)OC)[nH]c2ccccc12)c1ccc2c(c1)OCO2	none
Cc1ccc(-c2cc(C(=O)O)c3ccccc3n2)s1	none (no result: TAG inh)
Cc1cc(C)nc(/N=C(\N)Nc2cccc(OCc3ccccc3)c2)n1	none
COCCCNC(=O)c1cc2c(-c3ccc(Cl)cc3)nn(C)c2s1	none
O=c1cc2oc3cc(O)c(O)cc3c(-c3ccccc3[N+](=O)[O-])c-2cc1O	Calb FLC 88 (no result: TAG inh)
Cc1n[nH]c(=O)n(N=Cc2c[nH]c3ccccc23)c1=O	none (no result: Calb FLC, Efflux pump mplx)
COC(=O)c1[nH]c2ccccc2c1NC(=O)/C=C/c1ccc2c(c1)OCO2	MC4R barr agon 8.4 (no result: TAG inh)
Cc1cccc(C)c1NC(=O)C(c1ccc(C#N)cc1)n1c(=O)c(-c2cc3ccccc3[nH]2)nc2ccccc21 (configuration not stated)	none (no result: MC4R barr agon, Calb FLC, MC4R antagonist, Efflux pump mplx, TAG inh)
O=C(NC(=O)c1ccccc1O)c1ccc(C(F)(F)F)cc1	Calb FLC inconclusive
Cc1ccc2ccccc2c1C(O)c1ncc(-c2ccc(Cl)cc2)[nH]1 (configuration not stated)	none (no result: Calb FLC, Efflux pump mplx)
Cc1cccc(C(=O)Oc2ccccc2/C=N/Nc2ccc([N+](=O)[O-])cc2)c1	MC4R barr agon 9.2 (no result: Calb FLC, TAG inh)
Cc1ccc(NC(=O)CC2NCCNC2=O)cc1Cl (configuration not stated)	Calb FLC 120
CN(C)c1ccc(CNc2ncnc3sccc23)cc1	Calb FLC 85 (no result: TAG inh)
O=[N+]([O-])c1ccc(S(=O)(=O)NN=Cc2ccc(Cl)c(Cl)c2)cc1	none (no result: Calb FLC, Efflux pump mplx)
CCCCCCCCCC(=O)NNC(=O)c1c(O)c2ccccc2n(CC)c1=O	Calb FLC 113.1
COc1ccc(Cl)cc1C(Nc1cccnc1)c1ccc2cccnc2c1O (configuration not stated)	Calb FLC 101.8
COC(=O)C1=C(C)N(Cc2ccccc2C(F)(F)F)C(=NCC2CC2)NC1c1ccc(C(F)(F)F)cc1 (configuration not stated)	none (no result: MC4R barr agon, Calb FLC, MC4R antagonist, Efflux pump mplx, TAG inh)
CCc1cc(-c2n[nH]c(C)c2-c2ccccc2Cl)c(O)cc1OC	Calb FLC 86 (no result: TAG inh)
CN(c1cccnc1)c1ccc(NC(=O)Cc2c[nH]c3ccccc23)cc1Br	none (no result: MC4R barr agon, Calb FLC, MC4R antagonist, Efflux pump mplx, TAG inh)
O=C(CC1NCCNC1=O)Nc1ccc(Cl)c(Cl)c1 (configuration not stated)	none (no result: TAG inh)
Cc1cccc(N2CCN(C(C(=O)NCc3ccccc3)c3ccc(F)cc3)CC2)c1C (configuration not stated)	none (no result: MC4R barr agon, Calb FLC, MC4R antagonist, Efflux pump mplx, TAG inh)
CC(C)c1nc(N2CCN(C(=O)c3ccco3)CC2)c2c3c(sc2n1)CCCC3	Calb FLC 89.4 (no result: TAG inh)
COc1ccc(NC(=O)C(Cl)=C(Cl)Cl)cn1	none (no result: Efflux pump mplx)
Nc1ccccc1SCc1c(Cl)cccc1Cl	MC4R barr agon 8.5
COc1ccc(NC(=O)CCC(=O)OCc2ccc(C(=O)Oc3ccc(Cl)cc3)cc2)cc1	none (no result: TAG inh)
c1ccc(CNc2ncnc3scc(-c4cccs4)c23)nc1	none
CCCCCCCCN1C(=O)[C@@H](CC(=O)NCc2cccc(C(F)(F)F)c2)C[C@@]2(C(=O)OC)C1=C[C@H](C1CCCC1)O[C@@H]2C	none (no result: MC4R barr agon, Calb FLC, MC4R antagonist, Efflux pump mplx, TAG inh)
Cc1sc2ncnc(Nc3ccc(O)cc3)c2c1C	none
NC(CSC(c1ccccc1)(c1ccccc1)c1ccc2c(c1)OCO2)C(=O)O (configuration not stated)	none (no result: Calb FLC, Efflux pump mplx)
CCc1ccc(Nc2cnn(-c3nc4ccccc4s3)c(=O)c2Cl)cc1	MC4R barr agon 8.2 (no result: TAG inh)
CCOc1cc(/C=N/NC(N)=O)cc(Br)c1OCC(=O)Nc1cccc2ccccc12	GalR3 antag 44
Cc1ccc(NC(=O)C(=O)NC(C)C2COc3ccccc3O2)cc1 (configuration not stated)	MC4R barr agon 10.9 (no result: TAG inh)
CCc1ccc(N2C(=O)/C(=C/c3cccs3)N(CC(=O)OC)C2=S)cc1	MC4R barr agon 9.1 (no result: TAG inh)
Cc1nc(Nc2ccncc2)c2oc3ccccc3c2n1	none (no result: TAG inh)
Cc1cccc(NC(=O)c2nc[nH]c2C(=O)NCCCCNC(=O)c2[nH]cnc2C(=O)Nc2cccc(C)c2)c1	TAG inh 78 (no result: Calb FLC)
Cc1nc(N2CCC(C)CC2)c2c(C)c(C(=O)Nc3ccc(C)c(F)c3)sc2n1	none (no result: TAG inh)
O=[N+]([O-])c1ccc(O)c(/C=N/Nc2ccc(Cl)nn2)c1	Calb FLC 117
CCOc1cc(/C=N/n2c(COc3ccccc3)n[nH]c2=S)ccc1O	none (no result: TAG inh)
O=C(CNc1ccc2ccccc2c1)N/N=C/c1ccc([N+](=O)[O-])o1	MC4R barr agon 11
O=C(Nc1cccc(-c2cn3c(n2)SCC3)c1)c1ccc(Br)o1	Calb FLC 121
COc1cc(-c2nnc(SCc3cc(=O)oc4cc(O)c(O)cc34)o2)cc(OC)c1OC	Calb FLC 104 (no result: TAG inh)
CCCCC(=O)NC(c1ccco1)c1cc(Cl)c2cccnc2c1O (configuration not stated)	Calb FLC 111.8
O=C(c1ccccc1)c1ccc2nc(-c3ccc(NC(=O)c4ccccc4Br)cc3)[nH]c2c1	Calb FLC 76.1 (no result: TAG inh)
CNc1ccccc1C(=O)OCC(=O)N1CCc2ccccc2C1	none (no result: Calb FLC, Efflux pump mplx)
CC(=O)c1cccc(N=c2scc(-c3ccc(S(=O)(=O)N4CCOCC4)cc3)n2CCO)c1	Calb FLC inconclusive, GalR3 antag 114 (no result: TAG inh)
COc1cccc(CNC(=O)[C@H]2CCCN2C(=O)C2CCCN2C(=O)c2ccc(OC)c(F)c2)c1 (some centres not stated)	none (no result: MC4R barr agon, Calb FLC, MC4R antagonist, Efflux pump mplx, TAG inh)
CC(C)NC(=O)COC(=O)c1cccc(NS(=O)(=O)/C=C/c2ccccc2)c1	Calb FLC 103
COc1cccc(C(=O)N2CCN(C(=O)c3cccc4ccccc34)CC2)c1OC	none
Cc1nn(C)c(C)c1CN(Cc1nc(CCC(C)C)no1)C(C)C	GalR3 antag 92
CN(C)c1ccc(-c2ccnc3c2CC(C)(C(=O)Nc2cccc(Oc4ccccc4)c2)O3)cc1 (configuration not stated)	none (no result: Calb FLC, Efflux pump mplx)
